Fewer inactive variants are shown than the library holds.
B1: tRNA (parent)
chain: GUUCCGUUGGCGUAAUGGUAACGCGUCUCCCUCCUAAGGAGAAGACUGCGGGUUCGAGUCCCGUACGGAACG

Variants of: B1
Test: yeast fitness relative to wild type (ratio to wild type); higher = fitter; tRNA-Arg(CCU), competitive growth, 37 C, YPD
In short: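 Start and end populations of a pooled competition were compared by 100-nucleotide paired-end sequencing of gene amplicons. The Saccharomyces cerevisiae strains carried tRNA-Arg(CCU) gene variants at the native genomic locus, synthesised with a 3% per-site mutation rate at 69 sites, and competed in YPD at 37°C for 24 hours in six parallel replicates. Darwinian fitness relative to wild type was based on the change in genotype frequencies. Genotypes required ≥ 100 starting reads, and estimates < 0.5 were set to 0.5.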

Point of comparison: GUCCCGUCGGCGCAAUGGUAACGCGUCUCCCUCCUAAGGAGAAGACUGCGGGUUCGAGUCCCGUACGGAACG, yeast fitness 0.548. Against it:
- GUCCCGUUGGCGUAAUGGUAACGCGUCUCCCUCCUAAGGAGAAGAAUGCGGGUUCGAGUCCCGUACGGAACG — higher, 0.912
- GUCCCGUUGGCGUAAUGGUAACGCGUCUCCCUCCUAAGGAGAAGAAUGCGGGUUCGAGUCCCGUACAGACCG — higher, 0.556
- GUCCCGUUGGCGUAAUGGUAACGCGUCUCCCUCCUAAGGAGAAGAGUGCGGGUUCGAGUCCCGUACGGAACG — higher, 0.912
- GUCCCGUUGGCGUAAUGGUAACGCGUCUCCCUCCUAAGGAGAAGACUGAGGGUUCGAGUCCCGUACGGAACG — higher, 0.599
- GUCCCGUUGGCGUAAUGGUAACGCGUCUCCCUCCUAAGGAGAAGACUGCGGGUUUGAGUCCCGUGCGGAACG — lower, 0.514
- GUCCCGUUGGCGUAAUGGUAACGCGUCUCCCUCCUAAGGAGAAGACUGCGGGUUCGAGUCUCGUACAGAACG — higher, 0.567
- GUCCCGUUGGCGUAAUGGUAACGCGUCUCCCUCCUAAGGAGAAGACUGCGGGUUCGAGUCCUGUACGGAACG — higher, 0.904
- GUCCCGUUGGCGUAAUGGUAACGCGUCUCCCUCCUAAGGAGAAGACUGCGGGUUCGAGUCCCGUAAGGAACG — higher, 0.711
- GUCCCGUUGGCGUAAUGGUAACGCGUCUCCCUCCUAAGGAGAAGACUGCGGGUUCGAGUCCCGUAUGGAACG — higher, 0.904
- GUCCCCUUGGCGUUAUGGUGACGCAUCUCCCUCCUAAAGAGAAGACAGCGGGUUCGAGUGCCGUACGGAGCG — lower, ≤ 0.5
- GUCCCGUUAGCGUAUUGGUAACGCGUCUCACUCCUAAGGAGGAGACUGCGGGUUCGAGUCCCGUACGGAACG — lower, 0.506
- GUCCCGUUAGCGUAAUGGUAACGCGUCUCCCUCCUAAGGAGAAGACUGCGGGUUCGAGUCCCGUACGGUACG — higher, 0.882
- GUCCCGUUAGCGUAAUGGUAACGCGUCUCCCUCCUAAGGAGAAGACUGCGGGUUCGAGUCUCGUACGGAACG — higher, 0.827
- GUCCCGUUAGCGUAAUGGUAACGCGUCUCCCUCCUAAGGAGAAGACUGCGGGUUCGAGUCCGGUACGGAACG — higher, 0.681
- GUCCCGUUAGCGGAAUGGUAACGCGCCUCCCUCCUAAGGAGAAGACUGCGGGUUCGAGUCCCGUACGGAACG — lower, ≤ 0.5
- GUCCCGUUCGUGUAAUGGUAACGCGUCUCGCUCCUAAGGAGACGACUGCGGGUUCGAGACCCGUACCGCACG — lower, ≤ 0.5
- GUCCCGUUGCCGUAAUGGUAACGCGUUUCCCUCCUAAGGAGAAGACUGCGGGUUCGAGUCCCGUAUGGAACG — lower, ≤ 0.5
- GUCCCGUUGCCGUAAUGGUAACGCGUUUCCCUCCUAAGGAGAAGACUGCGGGUUCGAGUCCCGUACGCAACG — lower, ≤ 0.5
- GUCCCGUUGUCGUAAUGGUAACGCGCCUCCCUCCUAAGGAGUAGACUGCGGGUUCGAGUCCCGUACGGAACG — lower, ≤ 0.5
- GUCCCGUUGGCAUAAUGGUAACGCGUCUCCCUCCUAAGGAGAAGACUGCGGGUUCGCGUCACGUACGGCACG — lower, ≤ 0.5
- GUCCCGUUGGCAUAAUGGUAACGAGUCUCCCUCCUUAGGAGAAGACUGCGGGUUCGAGUCUCGUACUGAACG — higher, 0.55
- GUCCCGUUGGCAUAAUGGUAACGCGUCUCCCUCCUAAGGAGAAGAUUGCGGCUUCGAGUCCCGUACGGAACG — lower, ≤ 0.5
- GUCCCGUUGGCAUAAUGGUAACGCGUCUCCCUCCUAAGGAGAAGACUCCGGGUUCGAGUCCCGUACGGAACG — higher, 0.558
- GUCCCGUUGGCAUAAUGGUAACGCGUCUCCCUCCUAAGGAGAAGACUGCAGGUUCGAGUCCCGUACGGAACG — higher, 0.662
- GUCCCGUUGGCGUAAUAGUAACGCGUCUCCCUCCUAAGGAGAAGACUGCGGGUUCGAGUCCCGUACGGAACG — higher, 0.831
- GUCCCGUUGGCGUAAUCGUAACGCGUCUCCCUCCUAAGGGGAAGACUGCGGGUUCGAGUCUCGUACGGAACG — lower, ≤ 0.5
- GUCCCGUUGGCGUAAUCGUAAAGGGUCCCCCUACUAAGGAGAAGACUGCGGGUUCGAGUCCCGUACGGAACG — lower, ≤ 0.5
- GUCCCGUUGGCGUAAUGAUAACGCGUCUCCCUCCUAAGGAGAAGACUGCGGGAGCGAGUCCCGUACUGAACG — lower, ≤ 0.5
- GUCCCGUUGGCGUAAUGGUAACACGUGUCCCUACUAAGGAGAAGACUGCGGGUUCGAGUCCCGUACGGAACG — lower, ≤ 0.5
- GUCCCGUUGGCGUAAUGGUAACCCGUCUCACUCCUAACGAGAAGACUGCGGGUUCGAGUCCCGUACGGAACG — lower, ≤ 0.5
- GUCCCGUUGGCGUAAUGGUAACGCAUCUCCCUCCUAAGGAGAAGACUGCGGGUUCGAGUCCCGUCCGGAACG — higher, 0.732
- GUCCCGUUGGCGUAAUGGUAACGCCUCUCCCUGCUAAGGAGAAGACUGCGGGUUCGAGUCGCGUACGGAACG — lower, ≤ 0.5
- GUCCCGUUGGCGUAAUGGUAACGCCUCUCCCUCCUAAGGAGAAGACUGUGGGUUCGAGUCCCGUACGGAACG — higher, 0.758
- GUCCCGUUGGCGUAAUGGUAACGCCUCUCCCUCCUAAAGAGCAGACUGCGGAUUCGAGUCCUGUACGGAACG — lower, ≤ 0.5
- GUCCCGUUGGCGUAAUGGUAACGCUUCUCCCUCCUAAGGAGAAGACUGCGGGUUCGAGCCCCGUACGGCACG — lower, 0.531
- GUCCCGUUGGCGUAAUGGUAACGCUUCUCCCUCCUAAGGAGAAGACUGCGGGUUCGAGUCCCGGACGGAACG — lower, ≤ 0.5
- GUCCCGUUGGCGUAAUGGUAACGCGUCUCCCUCCUAAAGAGAAGCCUGCGGGUUCGAGUCCCGUACGGAACG — lower, ≤ 0.5
- GUCCCGUUGGCGUAAUGGUAACGCGUCUCCCUCCUAACGGGAAGACUGCGGGUUCGAGUCCCGUACGGAACG — lower, 0.501
- GUCCCGUUGGCGUAAUGGUAACGCGUCUCCCUCCUAAGGAAAAGACUGCGGGUUCGAGUCCCGUCCGGAACG — lower, 0.51
- GUCCCGUUGGCGUAAUGGUAACGCGUCUCCCUCCUAAGGAAAAGACUGCGGGGUCGAGACCGGUACGGAACG — lower, ≤ 0.5
- GUCCCGUUGGCGUAAUGGUAACGCGUCUCCCUCCUAAGGAGAAGACUACGGGUUCGAGUCCCGUACGGAACG — higher, 0.952
- GUCCCGUUGGCGUAAUGGUAACGCGUCUCCCUCCUAAGGAGAAGACUACGGGUUCGAGUCCCGUACCGAACG — higher, 0.653
- GUCCCGUUGGCGUAAUGGUAACGCGUCUCCCUCCUAAGGAGAAGACUCCGGGUUCGAGUCCCGUACGGAACG — higher, 0.817
- GUCCCGUUGGCGUAAUGGUAACGCGUCUCCCUCCUAAGGAGAAGACUGCAGGUUCGAGUCCCGUACGGAACG — higher, 0.961
- GUCCCGUUGGCGUAAUGGUAACGCGUCUCCCUCCUAAGGAGAAGACUGCGGGUUCAAGCCCCGUACGGAACG — higher, 0.768
- GUCCCGUUGGCGUAAUGGUAACGCGUCUCCCUCCUAAGGAGAAGACUGCGGGUUCGAAUCCCGUACGGAACG — higher, 0.922
- GUCCCGAUGGCGUAAUGGUAACGCAUCUCCCUCCUAAGGAGUAGACUGCGGGUUCGAGUCCCGAACGGAACG — lower, ≤ 0.5
- GUCCCGGUGGCGUCAUGGUAACGCGUCUCCAUCCUAAGGAGAAGACUGCGGGUUCGAGUCCCGUACGGAACG — higher, 0.788
- GUCCCGUAGGCGUAAUGGUAACGCGUCUCCCUCCUAAGGAGAAGACUGCGGGUUCGAGUCCCGUACGGAACG — higher, 0.639
- GUCCCGUAGGCGUACUGGUAACGCGUCUCCCUCCUAAGGAGAAGACUGCGGGUUCGAGUCCCGUACGGAACG — lower, ≤ 0.5
- GUCCCGUAGGCGUAAUGGAAACGCGUCUCCCUCCUAAGGAGAAGACUGCGGGUGCGAGUCCCGUACGGAACG — lower, ≤ 0.5
- GUCCCGUCGGCGUAAUGGUAACGCGUCUCCCUCCUAAGGAGAAGACUGCGGGUUCGAGUCCCGUACGGAACG — higher, 0.906
- GUCCCGUCGGCGUAAUGGUAACGCGUCUCGCUCCCAAGGAGGAGACUGUGGGUUCAAAUCCCGUACGGACCG — lower, ≤ 0.5
- GUCCCGUUGGCGAAAUGGUAACGCGUCUCCCUCCUAAGGAGAAGACUGCGGGUUCGAGUCCCGUACGGAACG — higher, 0.983
- GUCCCGUUGGCGAAAUGGUAACGCGUCUCCUUCCUAAGGAAAAGACUGCGGGUUCGCGUCCCGUACGGAUCG — lower, ≤ 0.5
- GUCCCGUUGGCGCAAUGGUAACGUGUCUCCCUCCUAAGGAGAAGACUGCGGAUUCGAGUCCCGUACGUAACG — lower, ≤ 0.5
- GUCCCGUUGGCGCAAUGGAAAUGCGUCUCCCUCCUAAGGAGAAGACUGCGGGUUCGAGUCCCGUACGCAACG — lower, ≤ 0.5
- GUCCCGUUGGCGGAAUGGUAACGCGUCUCCCUCCUAAGGAGAAGACUGCGGGUUCGAGUCCCGUACGGAACG — higher, 1.04
- GUCCCGUUGGCGUAAAGGUAACGCGUCUCCCUCCUAAGGAGAAGACUGCGGGUUCGAGUCCCGUACGGAACG — higher, 0.936
- GUCCCGUUGGCGUAACGGUAACGCGUCUCGGUCCUAUGGAGAAGACUGCGGGUUCGAGUCCCGUACGGAACG — higher, 0.718
- GUCCCGUUGGCGUAAGGGUAACGCGUCUUCCUCCUAAGGAGAAGAUUGCGGGUUCGAGUCCCGUACCGUACG — lower, ≤ 0.5
- GUCCCGUUGGCGUAAGGAUAACGCGUCUCCCUCCUAAGGAGACGACUGCGGGAUCGAGUCCCGUACGGAACG — lower, ≤ 0.5
- GUCCCGUUGGCGUAAUGGAAACGCGUCUCCCUCCUAAGGAGAAGACUGCGGGUUCGGGUCCCGUACGGAACG — higher, 0.624
- GUCCCGUUGGCGUAAUGGAAAUGCGUCUCCCUCCUAAGGAGAAGACUGCGGGUUCGAGUCCCAUACGGAACG — lower, ≤ 0.5
- GUCCCGUUGGCGUAAUGGAAACGCGUCACCCUCCUAAGGAGAAGACUGCGGGUUCGAGUGCCGUACGGAACG — lower, ≤ 0.5
- GUCCCGUUGGCGUAAUGGGAACGCGUGUCCCUCAUAAGGAGUAGACUGCGGGUUCGAGUCCCGUACGGAACG — lower, ≤ 0.5
- GUCCCGUUGGCGUAAUGGUAACGCGCCUCCCUCCUAAGGAGAAGACUGCGGGUUCGAGUCCCGUACGGAACG — higher, 0.886
- GUCCCGUUGGCGUAAUGGUAACGCGCCUCCCUCCUAAGGAGUAGACUGCGGGUUCGAGUGCCGUACAGAACG — lower, ≤ 0.5
- GUCCCGUUGGCGUAAUGGUAACGCGUCCCCCUCCUAAGGAGAAGACUGCGGGUUCGAGUCCCGUACGGAACG — higher, 1.08
- GUCCCGUUGGCGUAAUGGUAACGCGUCUCCCACCUAAGGAGAAGAGUGCGGGUUCGAGUCCAGUACGGAACG — lower, ≤ 0.5
- GUCCCGUUGGCGUAAUGGUAACGCGUCUCCCUCCUAAGGAGAAGACAGCGGGCUCGAGUCCCGUACGGAACG — lower, ≤ 0.5
- GUCCCGUUGGCGUAAUGGUAACGCGUCUCCCUCCUAAGGAGAAGACUGCGGGUUCGAGACGCGUACGGAACG — higher, 0.587
- GUCCCGUUGGCGUAAUGGUAACGCGUCUCCCUCCUAAGGAGAAGACUGCGGGUUCGAGCCCCGUCCGGGACG — higher, 0.593
- GUGCCGUUGGCGUCAUGGUAACGGGUCUCCCUCCUGAGGAGAAGACUGCGGGUUCGAGUCCCGUACGGAACG — lower, ≤ 0.5

Reference: the RNAGym collection of RNA variant scans (doi:10.1126/science.aae0568)
